Published values from different studies.
Lines come from different studies, so protocols differ.
Target: Focal adhesion kinase 1 (PTK2, Homo sapiens, UniProt Q05397)

SMILES | test | setting | remaining binding [%]
COc1cnc(Nc2cccc(S(N)(=O)=O)c2)nc1N1CCN(c2ccccc2)CC1 | binding, competition with immobilised ligand | 1 µM | 100
N[C@H]1CCN(c2nccc(-c3cnn4ncccc34)n2)C1 | binding | 1 µM | 100
CNC(=O)[C@@H]1CC[C@@H](n2c(-c3ccc4cnccc4c3)nc3ccc(C(=O)NCc4cccc(C(N)=O)c4)cc32)C1 | binding, competition with immobilised ligand | 1 µM | 92
O=C(Nc1c[nH]nc1C(=O)NC1CCNCC1)c1cc(F)cc(F)c1 | binding, competition with immobilised ligand | 1 µM | 91
N#Cc1ccccc1CSc1nnc2c(n1)[nH]c1ccccc12 | binding, competition with immobilised ligand | 10 µM | 98
Cc1c(C(=O)O)cc(-c2ccc(C3CCNCC3)cc2)c2ccc(-c3ccc(C(F)(F)F)cc3)cc12 | binding, competition with immobilised ligand | 1 µM | 100
FC(F)(F)Oc1cccc(-c2cnc3ccc(-c4ccncc4)nn23)c1 | cell-free assay, competition with immobilised ligand | 5 µM | 83
Nc1ncc2c(n1)-c1c([nH]c3ccc(C#CC4CC4)cc13)CCCC2 | binding, competition with immobilised ligand | 1 µM | 91
c1cnn2ncc(-c3ccnc(N4CCC45COC5)n3)c2c1 | binding | 1 µM | 99
O=C(c1ccc(Nc2ncc(Cl)c(-c3ccc(Cl)s3)n2)cc1)N1CCC(N2CCCC2)CC1 | binding, competition with immobilised ligand | 1 µM | 41
CNC(=O)Nc1ccc2c(c1)[C@@]1(CC2)OC(=O)N(CC(=O)N(Cc2ccc(F)cc2)[C@@H](C)C(F)(F)F)C1=O | cell-free assay, competition with immobilised ligand | 1 µM | 100
C[C@@H]1CCN(c2nccc(-c3cnn4ncccc34)n2)C1 | binding | 1 µM | 100
c1ccc(N2CCN(Cc3nc4ccccc4[nH]3)CC2)nc1 | binding, competition with immobilised ligand | 1 µM | 86
O=C(c1ccc(Nc2ncc(Cl)c(-c3cc4ccccc4s3)n2)cc1)N1CCC(N2CCCC2)CC1 | binding, competition with immobilised ligand | 1 µM | 78
CC1CCCN1c1nccc(-c2cnn3ncccc23)n1 (stereo not shown) | binding | 1 µM | 100
COc1cccc(CNC(=O)c2nc3scc(COCc4ccc(C(=O)O)cc4)c3c(=O)[nH]2)c1 | cell-free assay, competition with immobilised ligand | 1 µM | 100
C[C@@H]1CN(c2ccc3ncc(-c4ccc5[nH]nc(C6CC6)c5c4)n3n2)C[C@H](C)O1 | binding, competition with immobilised ligand | 50 nM | 98
O=C(NS(=O)(=O)c1ccc(NCC2CCOCC2)c([N+](=O)[O-])c1)c1ccc(N2CCN(Cc3ccc(C(F)(F)F)cc3-c3ccc(Cl)cc3)CC2)cc1Oc1cnc2[nH]ccc2c1 | cell-free assay, competition with immobilised ligand | 1 µM | 100
COc1ncc2cc3ccccc3nc2c1C#N | cell-free assay, competition with immobilised ligand | 5 µM | 100
CN(C)c1ncc(F)c(-c2cnn3ncccc23)n1 | binding | 1 µM | 100
O=C(O)c1cc(-c2ccc(C3CCNCC3)cc2)c2ccc(-c3ccc(C(F)(F)F)cc3)cc2c1 | cell-free assay, competition with immobilised ligand | 1 µM | 100
O=C(NCCCN1CCOCC1)c1ccc(Nc2ncc(Cl)c(-c3ccc(Cl)s3)n2)cc1 | binding, competition with immobilised ligand | 1 µM | 8.1
